Calls of active or inactive are those of the source. The rule behind the calls is not given here.
What was measured:
Rattus norvegicus [1] = assay: Thymolytic activity in rat assessed as inhibition of thymus weight administered topically measured per pellet; format: organism-based; conditions: in vivo, topical_or_ocular
Summary of the method: (§1)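 Cotton-pellet granuloma test in rats; compounds suspended in 0.5% aqueous carboxymethylcellulose applied directly to the pellets, doses up to 40 µg/pellet; at least eight rats per dose. Granuloma and thymus weights converted to mg/100 g body weight. ED30 (30% inhibition) derived from log dose–response least-squares lines with 95% confidence limits, or approximated from eye-fit linear plots.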

Rattus norvegicus [2] = assay: Antiinflammatory activity in rat assessed as inhibition of cotton pellet-induced granuloma weight administered topically measured per pellet; format: functional; summary of the method: as §1
Rattus norvegicus [3] = assay: Antiinflammatory activity in po dosed rat assessed as inhibition of cotton pellet-induced granuloma weight administered bid for 7 days; format: functional, organism-based
Summary of the method: (§2)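 Rat cotton-pellet granuloma test; compounds suspended in 0.5% carboxymethylcellulose in water given orally daily for seven consecutive days, doses up to 12.5 mg/kg die; at least eight rats per dose. Granuloma and thymus weights expressed as mg/100 g body weight. ED30 (30% inhibition) from log dose–response least-squares regression with 95% confidence limits, or extrapolated from eye-fit plots.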

Rattus norvegicus [4] = assay: Mineralocorticoid activity in rat assessed as sodium retention up to 1 mg/kg, sc; format: ADME, organism-based; set-up: dose 1 mg/kg, route subcutaneous; conditions: in vivo
Rattus norvegicus [5] = assay: Thymolytic activity in po dosed rat assessed as inhibition of thymus weight administered bid for 7 days; format: organism-based; conditions: in vivo, 168 h; summary of the method: as §2

| SMILES | ED30 (Rattus norvegicus [1]) | ED30 (Rattus norvegicus [2]) | Activity (Rattus norvegicus [3]) | Activity (Rattus norvegicus [4]) | Activity (Rattus norvegicus [5]) |
| --- | --- | --- | --- | --- | --- |
| C[C@]12C=CC(=O)C=C1[C@H](F)C[C@H]1[C@@H]3CC[C@](O)(C(=O)CO)[C@@]3(C)C[C@H](O)[C@@]12F | > 40 µg | >40 µg |  |  |  |
| CC(=O)OCC(=O)[C@@]1(OC(C)=O)CC[C@H]2[C@@H]3C[C@@H](F)C4=CC(=O)C(Br)=C[C@]4(C)[C@@]3(F)[C@@H](O)C[C@@]21C [HALOPREDONE ACETATE] | > 1000 µg | 0.01 µg | inactive | Non-toxic | Non-toxic |
| CC1(C)O[C@@H]2C[C@H]3[C@@H]4C[C@H](F)C5=CC(=O)C=C[C@]5(C)[C@@]4(F)[C@@H](O)C[C@]3(C)[C@]2(C(=O)CO)O1 [FLUOCINOLONE ACETONIDE] | 5 µg | 1.02 µg |  |  |  |
| CC(=O)OCC(=O)[C@@]1(OC(C)=O)CC[C@H]2[C@@H]3C[C@H](F)C4=CC(=O)C(Br)=C[C@]4(C)[C@@]3(F)[C@@H](O)C[C@@]21C | > 40 µg | >40 µg | inactive |  | Non-toxic |
| CC(=O)OCC(=O)[C@@]1(O)CC[C@H]2[C@@H]3C[C@H](F)C4=CC(=O)C=C[C@]4(C)[C@@]3(F)[C@@H](O)C[C@@]21C | 20 µg | 40 µg |  |  |  |
| CC(=O)OCC(=O)[C@@]1(OC(C)=O)CC[C@H]2[C@@H]3C[C@H](F)C4=CC(=O)C=C[C@]4(C)[C@@]3(F)[C@@H](O)C[C@@]21C | 5 µg | 0.1 µg | inactive |  | Non-toxic |
| C[C@]12C=C(Br)C(=O)C=C1[C@H](F)C[C@H]1[C@@H]3CC[C@](O)(C(=O)CO)[C@@]3(C)C[C@H](O)[C@@]12F | > 40 µg | >40 µg |  |  |  |
| CC(=O)OCC(=O)[C@@]1(O)CC[C@H]2[C@@H]3C[C@@H](F)C4=CC(=O)C(Cl)=C[C@]4(C)[C@@]3(F)[C@@H](O)C[C@@]21C | > 40 µg | 9 µg |  |  |  |

More lines, main results first:

| ED30 (Rattus norvegicus [1]) | SMILES | ED30 (Rattus norvegicus [2]) | Activity (Rattus norvegicus [3]) | Activity (Rattus norvegicus [4]) | Activity (Rattus norvegicus [5]) |
| --- | --- | --- | --- | --- | --- |
| > 40 µg | CC(=O)OCC(=O)[C@@]1(O)CC[C@H]2[C@@H]3C[C@@H](F)C4=CC(=O)C=C[C@]4(C)[C@@]3(F)[C@@H](O)C[C@@]21C | >40 µg |  |  |  |
| 20 µg | C[C@]12C=CC(=O)C=C1[C@@H](F)C[C@H]1[C@@H]3CC[C@](O)(C(=O)CO)[C@@]3(C)C[C@H](O)[C@@]12F | 40 µg |  |  |  |
| > 40 µg | CC(=O)OCC(=O)[C@@]1(O)CC[C@H]2[C@@H]3C[C@@H](F)C4=CC(=O)C(Br)=C[C@]4(C)[C@@]3(F)[C@@H](O)C[C@@]21C | 40 µg |  |  |  |
| > 40 µg | CC(=O)OCC(=O)[C@@]1(OC(C)=O)CC[C@H]2[C@@H]3C[C@@H](F)C4=CC(=O)C=C[C@]4(C)[C@@]3(F)[C@@H](O)C[C@@]21C | 40 µg |  |  | Non-toxic |
| > 40 µg | CC(=O)OCC(=O)[C@@]1(OC(C)=O)CC[C@H]2[C@@H]3C[C@@H](F)C4=CC(=O)C(Cl)=C[C@]4(C)[C@@]3(F)[C@@H](O)C[C@@]21C | 0.45 µg | inactive |  | Non-toxic |
| > 40 µg | C[C@]12C=C(Cl)C(=O)C=C1[C@H](F)C[C@H]1[C@@H]3CC[C@](O)(C(=O)CO)[C@@]3(C)C[C@H](O)[C@@]12F | >40 µg |  |  |  |
| 40 µg | CC(=O)OCC(=O)[C@@]1(OC(C)=O)CC[C@H]2[C@@H]3C[C@H](F)C4=CC(=O)C(Cl)=C[C@]4(C)[C@@]3(F)[C@@H](O)C[C@@]21C | >40 µg | inactive |  | Non-toxic |

From ChEMBL document CHEMBL3244040, “Synthesis and topical antiinflammatory properties of 17,21-bis(acetyloxy)-6beta,9-difluoro-11beta-hydroxypregna-1,4-diene-3,20-dione and related 2-halogenated compounds” (J Med Chem, 1977)
